Laboratory results as given in PubChem BioAssay AID504383 (The Scripps Research Institute Molecular Screening Center, 2011).
Among all 2,500 compounds or so, about 1,200 (48%) were called active.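 Rule for the calls: active = mean activation above the low control average plus 3 SD, as set in the primary screen (cut at about 12% in these data); inactive = the rest.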 The set was probably picked from earlier hits. This is one part of the list.

molecular target: Troponin I, cardiac muscle (Homo sapiens) + Troponin T, cardiac muscle (Homo sapiens) + Troponin C, slow skeletal and cardiac muscles (Homo sapiens) (UniProt P19429+P45379+P63316); test: cardiac RTF calcium sensitivity activators, confirmation, biochemical, IANBD-TnC fluorescence, triplicate (AID 504383); details: IANBD-labeled cardiac RTF, Ca2+ sensitivity fluorescence; at 7.2 µM; stronger effect = higher value; scaled from EC20 to saturating calcium; tested at EC20 calcium, 0.472 mM;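 note: 0% = DMSO at 0.472 mM calcium and 100% = DMSO at 2.9 mM calcium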
Outline: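 System: Labelled thin filament complex | Technique: Filament fluorescence intensity | Benchmarks: Low control EC20 calcium, high control EC100 calcium | Timing: 15 min at 25 °C | Compound dosing: One dose, 7.2 µM nominal | Probe or stimulus: Ca2+ 0.472 mM, EC20 level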

activation, active:
COc1cc(C(=O)Oc2ccccc2/C=N/NC(=O)c2ccc(Cl)cc2)cc(OC)c1OC 61.8%
Cn1ncc2c(O/N=C(\N)c3ccc(C(F)(F)F)cc3)ncnc21 93.4%
COc1cc(NC(=O)C2CCCCN2)ccc1OCC(C)C (configuration not stated) 15.1%
CCn1cc([N+](=O)[O-])c(C(=O)Nc2ccn(Cc3ccccc3)n2)n1 19.6%
O=C(COC(=O)C1CCCCC1)Nc1ccc([N+](=O)[O-])cc1 82.4%
CCOc1ccc(CCNC(=O)C2CCCN(S(=O)(=O)N3CCOCC3)C2)cc1OCC (configuration not stated) 15.7%
C[C@H](CO)N1C[C@H](C)[C@@H](CN(C)Cc2ccncc2)Oc2c(NC(=O)c3ccncc3)cccc2C1=O 16.5%
FC(F)(F)c1cccc(-c2nc(COc3ccc(Cl)cc3Cl)no2)c1 5570%
COc1ccc(NC(=O)CCN2CCCC2)c(OC)c1 80.7%
S=C1NC2=C(CCCC2=C2SCCCS2)C(c2ccccc2)N1 (configuration not stated) 23.6%
O=S(=O)(Nc1nc2ccccc2nc1NCCO)c1cccc(Cl)c1 233%
O=C(COC(=O)c1ccc(O)cc1)Nc1ccc2c(c1)OCCO2 78.5%
CC/C(=N/Nc1cccc(C)c1)c1cnnc(SC)n1 12.7%

activation, inactive:
C=CCNc1nc2c(c(=O)[nH]c(=O)n2C)n1CCCc1ccccc1 9.95%
c1ccc2c(c1)CN1CCCC1=N2 3.94%
COC(=O)c1ccc2c(c1)C(C)(C)C(/C=C/c1ccccc1O)=[N+]2C 7.52%
O=C(CCN1C(=O)/C(=C/c2cccs2)SC1=S)NNC(=O)c1cccc(O)c1 7.19%
C/C(=N\Nc1nccnc1Cl)c1ccc(Cl)c(Cl)c1 5.84%
COc1ccc(Cc2n[nH]c(=O)c3ccccc23)cc1OC 5.9%
COCCCn1c(=O)/c(=C\c2ccccc2OC(C)C)s/c1=C(/C#N)C(=O)Nc1ccc(C(=O)O)cc1 8.94%
COc1ccc(/C=c2\s/c(=C/C(=O)c3ccc(C)cc3)[nH]c2=O)c(OC)c1 10.7%
O=C(c1cc(-c2cccs2)nn1-c1ccccc1)N1CCN(S(=O)(=O)c2ccccc2)CC1 3.27%
CC(C)(C)NC(=O)CSc1nnc(-c2ccccn2)n1-c1ccccc1 6.6%
CCOC(=O)c1c(-c2ccc(C)cc2)csc1NC(=O)/C(C#N)=C/c1ccc(O)c(OC)c1 4.04%
CC(C)n1cnc2c(NCc3ccccc3)cc(N[C@H](C)CO)cc21 -7.72%
CN1Cc2c(N)cccc2C(c2ccccc2)C1 (configuration not stated) -1.03%
CCc1ccc(/C=C2\Oc3c(ccc(O)c3CN3CCN(C)CC3)C2=O)cc1 8.07%
